Assay results: PubChem BioAssay AID488769 (The Scripps Research Institute Molecular Screening Center, 2010)

Target: Nuclear receptor subfamily 5 group A member 2 (Homo sapiens) (UniProt O00482)
Test: suppression of cytokine-induced LRH-1 target mRNA, cell-based, quantitative PCR, fluorescence (AID 488769)
Conditions: Huh7 cytokine-induced target gene mRNA, TaqMan qPCR, 18 h, at 10 µM, hits give high values
How it was run: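 Assay system – Huh7 cells with endogenous LRH-1 expression · Control set – DMSO vehicle · Times – 18 h compound exposure, then 3 h cytokine stimulation · Reagent – IL-1β and IL-6, 3 nM · Compound – single test concentration of 10 µM, DMSO as vehicle · Repeats – triplicate qPCR measurements per sample · Technique – TaqMan qPCR of target mRNAs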

Sequence of Nuclear receptor subfamily 5 group A member 2 (Homo sapiens) (O00482 whole entry, looked up): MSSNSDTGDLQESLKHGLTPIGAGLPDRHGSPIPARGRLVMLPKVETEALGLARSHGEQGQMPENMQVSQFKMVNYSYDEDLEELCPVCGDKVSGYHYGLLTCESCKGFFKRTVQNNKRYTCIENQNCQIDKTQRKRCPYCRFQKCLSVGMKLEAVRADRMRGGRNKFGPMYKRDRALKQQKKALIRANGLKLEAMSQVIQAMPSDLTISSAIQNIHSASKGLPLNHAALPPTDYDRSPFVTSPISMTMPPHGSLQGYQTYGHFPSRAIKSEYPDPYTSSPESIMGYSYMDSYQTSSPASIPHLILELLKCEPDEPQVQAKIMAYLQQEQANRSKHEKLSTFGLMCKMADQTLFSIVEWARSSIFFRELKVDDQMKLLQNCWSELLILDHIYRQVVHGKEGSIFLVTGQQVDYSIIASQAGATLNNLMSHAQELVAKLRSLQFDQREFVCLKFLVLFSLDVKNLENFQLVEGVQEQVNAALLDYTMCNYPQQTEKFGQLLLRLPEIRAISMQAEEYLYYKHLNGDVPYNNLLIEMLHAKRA

inhibition (Haptoglobin) [%] | inhibition (SAA1) [%] | inhibition (SAA4) [%] | Structure (SMILES)
86 | 93 | 55 | O=c1cc(N2CCN(c3cccc(C(F)(F)F)c3)CC2)[nH]c(=O)n1C1CCCCC1
88 | 91 | 55 | O=c1cc(N2CCN(c3cccc(Cl)c3)CC2)[nH]c(=O)n1C1CCCCC1
